Results from different studies.
Each line is one published result; the experiments were not run side by side.
Target: 3-phosphoinositide-dependent protein kinase 1 (PDPK1, Homo sapiens, UniProt O15530)
Residues used in one study (O15530 1-556): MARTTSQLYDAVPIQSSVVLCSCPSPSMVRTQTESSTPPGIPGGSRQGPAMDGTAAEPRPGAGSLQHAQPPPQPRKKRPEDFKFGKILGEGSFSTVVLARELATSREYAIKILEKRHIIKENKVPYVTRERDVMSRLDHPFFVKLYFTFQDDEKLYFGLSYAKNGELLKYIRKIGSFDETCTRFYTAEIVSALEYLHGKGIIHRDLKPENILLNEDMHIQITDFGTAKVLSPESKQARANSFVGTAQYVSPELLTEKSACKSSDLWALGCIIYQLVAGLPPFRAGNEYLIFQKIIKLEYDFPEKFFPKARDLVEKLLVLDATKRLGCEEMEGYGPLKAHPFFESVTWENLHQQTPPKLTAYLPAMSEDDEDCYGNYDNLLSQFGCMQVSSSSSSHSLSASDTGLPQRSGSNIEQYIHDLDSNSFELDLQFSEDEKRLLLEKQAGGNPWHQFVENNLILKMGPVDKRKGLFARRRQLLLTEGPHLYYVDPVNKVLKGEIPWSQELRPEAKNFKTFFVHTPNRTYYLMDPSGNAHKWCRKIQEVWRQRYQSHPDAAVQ

`Nc1nc(Nc2ccccc2)sc1C(=O)c1c(F)cccc1F` gave a remaining activity of 65% (enzyme activity; inhibitor; 10 µM).
`CC(C)(C)c1nc2c(s1)c1nc(N)ncc1c1ccc(NS(=O)(=O)c3c(F)cccc3F)c(F)c12` gave a remaining activity of 82% (enzyme activity; inhibitor; radiometric; 1 µM).
With `O=C(O)c1cc(-c2ccc(C3CCNCC3)cc2)c2ccc(-c3ccc(C(F)(F)F)cc3)cc2c1` the remaining binding was 100% (cell-free assay; competition with immobilised ligand; 1 µM).
`Cc1cc(NC(=O)c2cccc3cc(-c4cccc5[nH]nc(N)c45)ccc23)ccc1F` gave an activity vs control of 101% (enzyme activity; inhibitor; 0.1 µM).
With `COc1cc(Nc2cnc(C#N)c(O[C@H](C)CN(C)C)n2)ncc1-c1cnn(C)c1` the remaining activity was 76% (enzyme activity; inhibitor; radiometric; 10 µM).
`CCCCN(CCCC)C(=O)CN1C[C@H](c2cc(OC)c3c(c2)OCO3)[C@@H](C(=O)O)[C@@H]1CC(C)(C)CCC` gave a remaining binding of 100% (cell-free assay; competition with immobilised ligand; 1 µM).
The remaining signal of `O=C1NC(=O)c2cc(Nc3ccc(F)cc3)c(Nc3ccc(F)cc3)cc21` is reported as 102% (cell-free assay; 0.5 µM).
`CCN(CC)c1ccc(C2=NNC(=O)CC2C)cc1[N+](=O)[O-]` (centres unmarked) gave a remaining activity of 116% (enzyme activity; inhibitor; 10 µM).
The remaining activity of `COc1cc(Cl)c(C(=O)N[C@@H](CN[C@H]2CC[C@@H](N)CC2)Cc2ccc(C#N)cc2)cc1-c1ccc(CN[C@H](C)c2ccc(C)cc2)o1` is reported as 73% (enzyme activity; inhibitor; 1 µM).
For `CC(C)(C)c1nc2c3cc[nH]c(=O)c3c3cc(F)ccc3c2[nH]1`, the remaining signal was 27% (cell-free assay; 0.5 µM).
`Oc1cccc(-c2nc(N3CCOCC3)c3oc4ncccc4c3n2)c1` gave a remaining activity of 107% (enzyme activity; inhibitor; 10 µM).
`O=Nc1c(-c2c(O)[nH]c3ccccc23)[nH]c2ccccc12` gave a remaining signal of 93% (cell-free assay; 0.5 µM).
`CN(C)C1CCN(CC#Cc2nn(C3CCCC3)c3nc(NCc4ccccc4)ncc23)C1` (centres unmarked) has an inhibition of 4% (enzyme activity; inhibitor; FRET; 1 µM).
The remaining binding of `Cc1nc(N2CC[C@@H](O)C2)ncc1-c1cc(C(F)(F)F)cc2[nH]ncc12` is reported as 100% (binding; competition with immobilised ligand; 1 µM).
With `CNC(=O)c1cc(Oc2ccc(NC(=O)Nc3ccc(Cl)c(C(F)(F)F)c3)cc2)ccn1` the remaining binding was 100% (cell-free assay; competition with immobilised ligand; 0.1 µM).
With `CS(=O)(=O)N1CCCC(NC(=O)[C@H](CCC2CCCCC2)NC(=O)c2ccc(CNc3ncnc4c3nnn4-c3ccccc3)cc2)C1` (some centres unmarked) the remaining binding was 99% (cell-free assay; competition with immobilised ligand; 0.1 µM).
With `Cc1ccc(C(=O)Nc2ccc(CN3CCN(C)CC3)c(C(F)(F)F)c2)cc1C#Cc1cnc2cccnn12` the remaining activity was 94% (enzyme activity; inhibitor; 23.5 nM).
The remaining signal of `COc1ccc(COc2ccc(Cc3cnc(N)nc3N)cc2OC)cc1` is reported as 89.4% (cell-free assay; 0.5 µM).
`O=C(Nc1cnn(-c2csc(C(=O)NC3COC3)c2)c1)Nc1ccccc1Cl` gave a remaining activity of 101% (enzyme activity; inhibitor; 5 µM).
With `C#Cc1cccc(Nc2ncnc3cc(OCCOC)c(OCCOC)cc23)c1` the remaining signal was 83.8% (cell-free assay; 0.5 µM).
For `CC(C)CC(=O)N1CCc2nc(-c3ccc(Br)cc3)nc(N(C)Cc3ccccc3)c2C1`, the remaining binding was 100% (cell-free assay; competition with immobilised ligand; 0.1 µM).
The remaining activity of `Cc1sc(C(=O)NC2COC2)cc1-n1cc(NC(=O)Nc2c(F)cccc2Cl)cn1` is reported as 99.2% (enzyme activity; inhibitor; 10 µM).
`COCCOc1nc(-c2ccc(Cl)nc2)nc2c1CN(C(=O)c1ncn3ccccc13)CC2` has a remaining binding of 90% (cell-free assay; competition with immobilised ligand; 0.1 µM).
For `FC(F)c1nc2ccccc2n1-c1nc(N2CCOCC2)nc(N2CCOCC2)n1`, the remaining activity was 92% (enzyme activity; inhibitor; 10 µM).
With `CNC(=O)Nc1ccc2c(c1)[C@@]1(CC2)OC(=O)N(CC(=O)N(Cc2ccc(F)cc2)[C@@H](C)C(F)(F)F)C1=O` the remaining binding was 85% (cell-free assay; competition with immobilised ligand; 1 µM).
For `CC(C)(C)C(=O)c1sc(NC2CCCCC2)nc1N`, the remaining activity was 108% (enzyme activity; inhibitor; 10 µM).
